Most compounds without a hit are left out; they make up all but 29% or so of the library.
CYP2C9 inhib: blockers of cytochrome P450 2C9 activity – biochemical, luminescence, ADME assay, primary screen; 96,000 compounds, 20% hits; CYP2C9 Supersomes, luciferin-H conversion; P11712; inhibition, % at 5 µM; AID 777, 2007;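 active means blocking of liver enzyme CYP2C9 beyond about 50% at 5 µM, limit read from the data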
Target sequence (P11712 whole entry, looked up): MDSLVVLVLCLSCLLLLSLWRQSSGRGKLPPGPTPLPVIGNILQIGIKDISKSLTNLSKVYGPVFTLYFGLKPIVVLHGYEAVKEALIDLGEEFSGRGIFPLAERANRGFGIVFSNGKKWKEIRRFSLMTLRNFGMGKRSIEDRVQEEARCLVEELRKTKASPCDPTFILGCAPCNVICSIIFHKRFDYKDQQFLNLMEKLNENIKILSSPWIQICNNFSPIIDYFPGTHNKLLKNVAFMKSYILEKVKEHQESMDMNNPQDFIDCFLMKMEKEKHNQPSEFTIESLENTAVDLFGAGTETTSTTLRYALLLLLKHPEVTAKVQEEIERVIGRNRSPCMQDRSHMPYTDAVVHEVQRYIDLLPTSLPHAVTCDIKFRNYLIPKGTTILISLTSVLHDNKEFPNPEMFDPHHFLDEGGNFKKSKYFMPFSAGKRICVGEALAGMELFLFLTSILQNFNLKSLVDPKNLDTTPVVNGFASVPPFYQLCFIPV
Ecoli WT expand: growth inhibitors of wild-type E. coli, primary screen, strain BW25113, expanded library, OD600; growth inhibition, % at 100 µM; 98,000 compounds, 0.15% hits; OD600 absorbance;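 active means growth inhibition above about 50% at one test dose, limit read from the data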;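 further: growth measured after 20 h incubation at 37 °C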
tolC growth inh: growth inhibitors of E. coli tolC mutant, primary screen, strain BW25113 ΔtolC::kan, 384-well | growth inhibition, % at 10 µM (by protocol) | OD615 | 65,000 compounds, 2.2% hits;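 active means growth inhibition at or above a cutoff equal to the mean over every tested compound plus 3 SD, cut at about 60% in these data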;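 further: growth measured after 20 h incubation at 37 °C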
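Material: E. coli BW25113 ΔtolC::kan, tolC deletion mutant strain. Measure: percent growth inhibition. Schedule: 37 °C, 20 h exposure. Doses: single-point testing at 10 µM. Signal: A615 absorbance measurement. Buffer or medium: kanamycin-containing LB broth (50 µg/mL).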
CYP2C19 act: human CYP2C19 activators, primary screen, biochemical, luminescence | 96,000 tested, under 10 active | recombinant CYP2C19, luciferin-H EGE luminescence; hits give high values; 0 = fully inhibited enzyme, 1 = untreated enzyme | activation factor at 5 µM | AID 1025, 2008;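 active means activation factor of at least 2 at 5 µM in the primary screen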
CYP2C19 inh: blockers of cytochrome P450 2C19 activity – biochemical, luminescence, ADME assay, primary screen. P33261. CYP2C19 Supersomes, luciferin-H EGE luminescence, 30 min. inhibition, % at 5 µM. 96,000 compounds, 21% hits. AID 778, 2007;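 active means CYP2C19 inhibition above a set limit at 5 µM in the primary screen, cut at about 50% in these data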
CYP2C9 act: human CYP2C9 activators, primary screen, biochemical, luminescence | 96,000 compounds, 1.4% hits | Cytochrome P450 2C9 (Homo sapiens), P11712 | recombinant CYP2C9, luciferin-H conversion; hits give high values; factor 1 = untreated enzyme, 0 = blocked | activation factor at 5 µM;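 active means activation factor of 2 or more for CYP2C9 at a 5 µM dose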
Hits are given with their value.

For O=C(c1ccc2c(c1)OCO2)N1CCN(c2ccccc2F)CC1 the results were CYP2C9 inhib 53.2, Ecoli WT expand inactive, tolC growth inh inactive, CYP2C19 act inactive, CYP2C19 inh 82.7 and CYP2C9 act inactive.
`O=c1[nH]c2cc(Cl)ccc2n1-c1ccccc1` gave CYP2C9 inhib inactive, Ecoli WT expand inactive, tolC growth inh inactive, CYP2C19 act inactive, CYP2C19 inh 50.1 and CYP2C9 act inactive.
Cn1c(=O)oc2cc(S(=O)(=O)N3CCC(C(=O)N4CCc5ccccc5C4)CC3)ccc21 was read as CYP2C9 inhib inactive, Ecoli WT expand inactive, CYP2C19 act inactive, CYP2C19 inh inactive and CYP2C9 act inactive.
Screening CCOc1ccccc1NC(=O)c1ccc2nccnc2c1 returned CYP2C9 inhib inactive, Ecoli WT expand inactive, tolC growth inh inactive, CYP2C19 act inactive, CYP2C19 inh inactive and CYP2C9 act 2.1.
Cn1c(=O)[nH]c(=O)c2c1nc(NCCc1ccccc1)n2CC(O)COc1ccccc1 (stereo not given) was read as CYP2C9 inhib inactive, Ecoli WT expand inactive, tolC growth inh inactive, CYP2C19 act inactive, CYP2C19 inh inactive and CYP2C9 act inactive.
For C=C(C)CSc1nc2ncc(Cl)cc2[nH]1 the results were CYP2C9 inhib inactive, Ecoli WT expand inactive, CYP2C19 act inactive, CYP2C19 inh inactive and CYP2C9 act inactive.
Screening O=C(CSc1ccccc1)Nc1ccncc1 returned CYP2C9 inhib 85, Ecoli WT expand inactive, tolC growth inh inactive, CYP2C19 act inactive, CYP2C19 inh 90 and CYP2C9 act inactive.
Nn1c(SCC(=O)N2CCN(S(=O)(=O)c3ccc(Cl)cc3)CC2)nnc1-c1cccs1 was read as CYP2C9 inhib 50, Ecoli WT expand inactive, CYP2C19 act inactive, CYP2C19 inh inactive and CYP2C9 act inactive.
For COCCn1nnnc1C(c1cccs1)N1CCN(c2cccc(C(F)(F)F)c2)CC1 (stereo not given) the results were CYP2C9 inhib inactive, Ecoli WT expand inactive, CYP2C19 act inactive, CYP2C19 inh inactive and CYP2C9 act inactive.
Screening CC(NC(=O)c1ccc(F)cc1)c1ccccc1 (stereo not given) returned CYP2C9 inhib inactive, Ecoli WT expand inactive, CYP2C19 act inactive, CYP2C19 inh inactive and CYP2C9 act inactive.
For CCC1CCc2c(sc(NC(=O)c3ccoc3C)c2C(N)=O)C1 (stereo not given) the results were CYP2C9 inhib inactive, Ecoli WT expand inactive, tolC growth inh inactive, CYP2C19 act inactive, CYP2C19 inh inactive and CYP2C9 act inactive.
For CCOc1ccc(C(=O)Nc2ccc(S(=O)(=O)N3CCOCC3)cc2)cc1OCC the results were CYP2C9 inhib inactive, Ecoli WT expand inactive, tolC growth inh inactive, CYP2C19 act inactive, CYP2C19 inh inactive and CYP2C9 act inactive.
`CCOC(=O)CSc1nnc(CNC(=O)c2ccc(OC)cc2)n1Cc1ccccc1` gave CYP2C9 inhib inactive, Ecoli WT expand inactive, tolC growth inh inactive, CYP2C19 act inactive, CYP2C19 inh inactive and CYP2C9 act inactive.
Cc1[nH]nc2c1/C(=N/O)CC(c1ccccc1)C2 (stereo not given) was read as CYP2C9 inhib inactive, Ecoli WT expand inactive, CYP2C19 act inactive, CYP2C19 inh 73.6 and CYP2C9 act inactive.
`COc1cc(C(=O)OC(C)C(=O)Nc2ccc3c(c2)OCO3)ccc1OCc1c(C)noc1C` (stereo not given) gave CYP2C9 inhib inactive, Ecoli WT expand inactive, CYP2C19 act inactive, CYP2C19 inh inactive and CYP2C9 act inactive.
`CC1Cc2ccccc2N1C(=O)c1ccc2snnc2c1` (stereo not given) gave CYP2C9 inhib inactive, Ecoli WT expand inactive, tolC growth inh inactive, CYP2C19 act inactive, CYP2C19 inh 81.2 and CYP2C9 act inactive.
For CCOc1ccc(C2CC(c3cccc(Cl)c3)n3nc(N)nc3N2)cc1 (stereo not given) the results were CYP2C9 inhib inactive, Ecoli WT expand inactive, tolC growth inh inactive, CYP2C19 act inactive, CYP2C19 inh inactive and CYP2C9 act inactive.
Cc1noc(C)c1COC(=O)C1(c2cccc(F)c2)CCCC1 was read as CYP2C9 inhib 55.8, Ecoli WT expand inactive, tolC growth inh inactive, CYP2C19 act inactive, CYP2C19 inh inactive and CYP2C9 act inactive.
CCCNC(=O)c1cc(-c2ccco2)on1 was read as Ecoli WT expand inactive and tolC growth inh inactive.
Screening CS(=O)(=O)N1CCN(C(=O)c2ccccc2F)CC1 returned CYP2C9 inhib inactive, Ecoli WT expand inactive, tolC growth inh inactive, CYP2C19 act inactive, CYP2C19 inh 57 and CYP2C9 act inactive.
`O=C(NCc1cccc(C(F)(F)F)c1)C1CC(c2c(Cl)cccc2Cl)=NO1` (stereo not given) gave CYP2C9 inhib inactive, Ecoli WT expand inactive, CYP2C19 act inactive, CYP2C19 inh 78 and CYP2C9 act inactive.
Screening Cc1cccc(-c2cc(C(=O)Nc3sc(C)c(C)c3C(N)=O)c3ccccc3n2)c1 returned CYP2C9 inhib 69, Ecoli WT expand inactive, CYP2C19 act inactive, CYP2C19 inh inactive and CYP2C9 act inactive.
`COCc1c(C(=O)N2CCN(c3ccc(C(F)(F)F)cn3)CC2)oc2ccccc12` gave CYP2C9 inhib inactive, Ecoli WT expand inactive, CYP2C19 act inactive, CYP2C19 inh 79.8 and CYP2C9 act inactive.
For COc1cc2c(cc1OC)C(c1cccc([N+](=O)[O-])c1)N(C(=O)c1ccc(F)cc1)CC2 (stereo not given) the results were CYP2C9 inhib 65, Ecoli WT expand inactive, CYP2C19 act inactive, CYP2C19 inh 81 and CYP2C9 act inactive.
COc1cc(-c2nc3cnccn3c2Nc2ccc(C(C)C)cc2)ccc1O was read as CYP2C9 inhib inactive, Ecoli WT expand inactive, CYP2C19 act inactive, CYP2C19 inh inactive and CYP2C9 act inactive.
O=C(c1ccccc1Nc1ccc(SC(F)F)cc1)N1CCCCC1 was read as CYP2C9 inhib 53, Ecoli WT expand inactive, CYP2C19 act inactive, CYP2C19 inh 88 and CYP2C9 act inactive.
For CCCS(=O)(=O)c1cn2cccc(N)c2c1S(=O)(=O)CCC the results were CYP2C9 inhib inactive, Ecoli WT expand inactive, tolC growth inh inactive, CYP2C19 act inactive, CYP2C19 inh inactive and CYP2C9 act inactive.
Cc1ccc2nc(-c3ccncc3)cc(-c3ccccc3)c2c1 was read as CYP2C9 inhib inactive, Ecoli WT expand inactive, CYP2C19 act inactive, CYP2C19 inh inactive and CYP2C9 act inactive.
COc1ccccc1CC(=O)N1CCCc2ccccc21 was read as CYP2C9 inhib inactive, Ecoli WT expand inactive, CYP2C19 act inactive, CYP2C19 inh 67 and CYP2C9 act 2.6.
Screening COc1ccc(S(=O)(=O)N2N=C(C)Oc3ccccc3C2=O)cc1 returned CYP2C9 inhib inactive, Ecoli WT expand inactive, CYP2C19 act inactive, CYP2C19 inh 64.8 and CYP2C9 act inactive.

Screening data as filed in PubChem.
